In ChEMBL document CHEMBL1125548, “Synthesis and pharmacological studies of N-substituted 6-[(2-aminoethyl)amino]-1,3-dimethyl-2,4(1H,3H)-pyrimidinediones, novel class III antiarrhythmic agents” (1992):

Assays:
Canis familiaris [1] = experiment: Percentage change of the duration of action potential at 75% repolarization was measured before and after the administration at 10.0 ug/mL; format: functional, Canis lupus familiaris
How it was run: (§1)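 Canine right-ventricular Purkinje fibers (mongrel dogs 7–11 kg, thiopental-anesthetized) superfused with Tyrode's (pH 7.5, 36 °C, gassed 95% O2/5% CO2). Compounds diluted from 1 mM water stock and added cumulatively. Readings taken 20 min after solution exchange. Result given as percent change in action potential duration.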

Canis familiaris [2] = experiment: The percentage change of the duration of action potential at 75% repolarization was measured before and after the administration at 3.0 ug/mL; format: functional, Canis lupus familiaris; how it was run: as §1
Canis familiaris [3] = experiment: The percentage change of the duration of action potential at 75% repolarization was measured before and after the administration at 1.0 ug/mL; format: functional, Canis lupus familiaris; how it was run: as §1
Canis familiaris [4] = experiment: The prolongation effect of the atrial and ventricular effective refractory period was measured before and after the administration at 0.1 mg/kg; format: functional, Canis lupus familiaris, Cardiac atrium; conditions: dose 1.0 mg/kg; in the assay text read “1.0 mg/kg” for “0.1 mg/kg”
How it was run: (§2)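 In vivo, mongrel dogs of either sex (7–13 kg), anesthetized with pentobarbital sodium 30 mg/kg iv. Left femoral artery cannulated for arterial pressure, femoral vein for drug dosing. Effective refractory period measured before and after administration.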

Canis familiaris [5] = experiment: The prolongation effect of the atrial and ventricular effective refractory period was measured before and after the administration at 0.3 mg/kg; format: functional, Canis lupus familiaris, Cardiac atrium; how it was run: as §2
Canis familiaris [6] = experiment: The prolongation effect of the atrial and ventricular effective refractory period was measured before and after the administration at 3 mg/kg; format: functional, Canis lupus familiaris, Cardiac atrium; how it was run: as §2
Canis familiaris [7] = experiment: The percentage change in the effective refractory period was measured before and after the administration at 0.1 mg/kg; format: functional, Canis lupus familiaris; conditions: dose 1.0 mg/kg; in the assay text read “1.0 mg/kg” for “0.1 mg/kg”; how it was run: as §2
Canis familiaris [8] = experiment: Concentration required for 50% inhibition of tachycardia induced by isoproterenol (0.5ug/mL, iv) in anesthetized dog; format: functional; conditions: Canis lupus familiaris, read-out: ID50 (the source's name)
Canis familiaris [9] = experiment: The prolongation effect of the atrial and ventricular effective refractory period was measured before and after the administration at 1 mg/kg; format: functional, Canis lupus familiaris, Cardiac atrium; how it was run: as §2
Canis familiaris [10] = experiment: The prolongation effect of the atrial and ventricular effective refractory period was measured before and after the administration at 1.0 mg/kg

With `CC(C)NCC(O)c1ccc(NS(C)(=O)=O)cc1` (stereo not given) [SOTALOL] as the molecule, how does the APD75 (Canis familiaris [1]) read?
Its APD75 is 11.2%.

And the APD75 (Canis familiaris [2])?
Its APD75 is 8%.

What about the APD75 (Canis familiaris [3]) of the same molecule?
The APD75 was 0.7%.

Which results are given for `Cl.Cn1c(N2CCN(CCCOc3ccc(F)cc3)CC2)cc(=O)n(C)c1=O`?
ERP (Canis familiaris [4]): 5.9%; APD75 (Canis familiaris [2]): 13%; ERP (Canis familiaris [5]): 5.9%; APD75 (Canis familiaris [3]): 9%; ERP (Canis familiaris [6]): 11.8%

What does the source list for `Cl.Cl.Cn1c(N2CCN(CCCOc3ccc([N+](=O)[O-])cc3)CC2)cc(=O)n(C)c1=O`?
APD75 (Canis familiaris [1]): 30%; ERP (Canis familiaris [7]): 15.8%; APD75 (Canis familiaris [2]): 22%; APD75 (Canis familiaris [3]): 17%

For `CNS(=O)(=O)c1ccc(OCCCN2CCN(c3cc(=O)n(C)c(=O)n3C)CC2)cc1.Cl`, which APD75 (Canis familiaris [2]) is on record?
The APD75 was 0%.

How did the APD75 (Canis familiaris [1]) turn out when `Cl.Cn1c(N2CCN(CCCOc3cccc(Cl)c3)CC2)cc(=O)n(C)c1=O` was run?
Its APD75 is 7%.

What about the APD75 (Canis familiaris [2]) of the same molecule?
Its APD75 is 6%.

Which APD75 (Canis familiaris [2]) does the source give for `Cl.Cl.Cn1c(N2CCN(CC(O)COc3ccccc3)CC2)cc(=O)n(C)c1=O` (stereo not given) here?
The APD75 was 13.7%.

What about the ED50 (Canis familiaris [8]) of the same molecule?
Its ED50 is > 5 mg/kg.

What about the APD75 (Canis familiaris [3]) of the same molecule?
The APD75 was 3.5%.

How did the APD75 (Canis familiaris [1]) turn out when `CSc1ccccc1OCCCN1CCN(c2cc(=O)n(C)c(=O)n2C)CC1.Cl` was run?
Its APD75 is 0%.

What about the APD75 (Canis familiaris [2]) of the same molecule?
Its APD75 is 0%.

What about the APD75 (Canis familiaris [3]) of the same molecule?
Its APD75 is 0%.

`Cl.Cn1c(N2CCN(CCCOc3ccccc3Cl)CC2)cc(=O)n(C)c1=O` was tested. Which APD75 (Canis familiaris [1]) did it give?
The APD75 was 7%.

What about the APD75 (Canis familiaris [2]) of the same molecule?
Its APD75 is 0%.

Which APD75 (Canis familiaris [1]) does the source give for `Cn1c(N2CCN(Cc3ccc([N+](=O)[O-])cc3)CC2)cc(=O)n(C)c1=O.O=C(O)C(=O)O` here?
Its APD75 is 11%.

And the APD75 (Canis familiaris [2])?
Its APD75 is 7%.

What about the ERP (Canis familiaris [9]) of the same molecule?
The ERP was 0%.

And the ERP (Canis familiaris [5])?
The ERP was 0%.

What about the APD75 (Canis familiaris [3]) of the same molecule?
Its APD75 is 3%.

What about the ERP (Canis familiaris [6]) of the same molecule?
Its ERP is 7%.

What does the source list for `CN(CCN(C)c1cc(=O)n(C)c(=O)n1C)CC(O)COc1ccccc1` (stereo not given)?
APD75 (Canis familiaris [2]): 8%; ED50 (Canis familiaris [8]): 1 mg/kg; APD75 (Canis familiaris [3]): 2.9%

`CS(=O)(=O)O.Cn1c(N2CCN(CCCOc3ccccc3)CC2)cc(=O)n(C)c1=O` was tested. Which APD75 (Canis familiaris [2]) did it give?
The APD75 was 22%.

And the ED50 (Canis familiaris [8])?
The ED50 was > 5 mg/kg.

What about the APD75 (Canis familiaris [3]) of the same molecule?
Its APD75 is 7%.

With `Cl.Cn1c(N2CCN(CCc3ccc([N+](=O)[O-])cc3)CC2)cc(=O)n(C)c1=O` as the molecule, how does the APD75 (Canis familiaris [3]) read?
The APD75 was 43%.

For `Cl.Cn1c(N2CCN(CCOc3ccc([N+](=O)[O-])cc3)CC2)cc(=O)n(C)c1=O`, which APD75 (Canis familiaris [1]) is on record?
Its APD75 is 43%.

And the APD75 (Canis familiaris [2])?
The APD75 was 22%.

And the APD75 (Canis familiaris [3])?
The APD75 was 8%.

For `CSc1ccc(OCCCN2CCN(c3cc(=O)n(C)c(=O)n3C)CC2)cc1.Cl`, which APD75 (Canis familiaris [1]) is on record?
Its APD75 is 25%.

What about the APD75 (Canis familiaris [2]) of the same molecule?
The APD75 was 13%.

And the ERP (Canis familiaris [10])?
The ERP was 7.7%.

What about the ERP (Canis familiaris [5]) of the same molecule?
Its ERP is 0%.

What about the APD75 (Canis familiaris [3]) of the same molecule?
The APD75 was 4%.

And the ERP (Canis familiaris [6])?
Its ERP is 15.4%.
